In ChEMBL document CHEMBL3232960, “Synthesis of novel 1,2,3-triazole/isoxazole functionalized 2H-Chromene derivatives and their cytotoxic activity” (Bioorg Med Chem Lett, 2014):

Experiments:
Format in all cases: functional, cell-based
DU-145 = test: Cytotoxicity against human DU145 cells assessed as growth inhibition after 24 hrs by MTT assay; settings: DU-145, 24 h
How it was run: (§1)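 Exponentially growing cells (A549 lung CCL-185, DU145 prostate HTB-81, HeLa cervical CCL-2, MCF7 breast HTB-22) exposed to a range of compound concentrations for 24 h; viability read by MTT. 5-Fluorouracil served as positive control. IC50 taken as concentration giving 50% drop in cell number versus untreated control cultures.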

HeLa = test: Cytotoxicity against human HeLa cells assessed as growth inhibition after 24 hrs by MTT assay; how it was run: as §1
A549 = test: Cytotoxicity against human A549 cells assessed as growth inhibition after 24 hrs by MTT assay; settings: A549, 24 h; how it was run: as §1
MCF7 = test: Cytotoxicity against human MCF7 cells assessed as growth inhibition after 24 hrs by MTT assay; settings: MCF7, 24 h; how it was run: as §1

`CCCCCCCCn1cc(COC2(C(F)(F)F)Oc3ccccc3C=C2C(=O)OCC)nn1` (stereo unspecified) was tested, and the IC50 (DU-145) was greater than 150 µM, the IC50 (HeLa) was greater than 150 µM and the IC50 (A549) was greater than 150 µM. It also gave an IC50 (MCF7) greater than 150 µM.

`O=C(O)C1=Cc2ccccc2OC1(OCc1cc(-c2cccc(C(F)(F)F)c2)no1)C(F)(F)F` (stereo unspecified) showed an IC50 (DU-145) of 155 µM, an IC50 (HeLa) greater than 150 µM and an IC50 (A549) greater than 150 µM. For the same compound, the IC50 (MCF7) was greater than 150 µM.

With `CCOC(=O)C1=Cc2ccccc2OC1(OCc1cc(-c2ccc(Br)cc2)no1)C(F)(F)F` (stereo unspecified) the IC50 (DU-145) was 71.7 µM, the IC50 (HeLa) was 52.3 µM and the IC50 (A549) was greater than 150 µM. For the same compound, the IC50 (MCF7) was greater than 150 µM.

For `CCOC(=O)C1=Cc2ccccc2OC1(OCc1cc(-c2ccc(OC)cc2)no1)C(F)(F)F` (stereo unspecified), the IC50 (DU-145) was greater than 150 µM, the IC50 (HeLa) was greater than 150 µM and the IC50 (A549) was greater than 150 µM. The IC50 (MCF7) was greater than 150 µM.

`O=c1[nH]cc(F)c(=O)[nH]1` [FLUOROURACIL] was tested, and the IC50 (DU-145) was 1.9 µM, the IC50 (HeLa) was 1.8 µM and the IC50 (A549) was 1.9 µM. The IC50 (MCF7) was 1.8 µM.

With `Cc1ccc(-c2cc(COC3(C(F)(F)F)Oc4ccccc4C=C3C(=O)O)on2)cc1` (stereo unspecified) the IC50 (DU-145) was 41.4 µM, the IC50 (HeLa) was 33.4 µM and the IC50 (A549) was 51.2 µM. For the same compound, the IC50 (MCF7) was 30.1 µM.

In the case of `CCOC(=O)C1=Cc2ccccc2OC1(OCc1cn(-c2cccc(C(F)(F)F)c2)nn1)C(F)(F)F` (stereo unspecified), the IC50 (DU-145) is reported as greater than 150 µM, the IC50 (HeLa) is reported as greater than 150 µM and the IC50 (A549) is reported as greater than 150 µM. For the same compound, the IC50 (MCF7) was greater than 150 µM.

Work on `CCOC(=O)C1=Cc2ccccc2OC1(OCc1cc(-c2ccc3ccccc3c2)no1)C(F)(F)F` (stereo unspecified) yielded an IC50 (DU-145) of 71.8 µM, an IC50 (HeLa) greater than 150 µM and an IC50 (A549) greater than 150 µM. For the same compound, the IC50 (MCF7) was 65.4 µM.

For `CCOC(=O)C1=Cc2ccccc2OC1(OCc1cn(CC(=O)NC2CCCCC2)nn1)C(F)(F)F` (stereo unspecified), the IC50 (DU-145) was 10.2 µM, the IC50 (HeLa) was 11.4 µM and the IC50 (A549) was 9.9 µM. For the same compound, the IC50 (MCF7) was 12.1 µM.

`CCOC(=O)C1=Cc2ccccc2OC1(OCc1cn(CC(=O)Nc2ccc(OC)cc2)nn1)C(F)(F)F` (stereo unspecified) gave an IC50 (DU-145) of 32.7 µM, an IC50 (HeLa) of 31.9 µM and an IC50 (A549) of 29.4 µM. For the same compound, the IC50 (MCF7) was 28.1 µM.

With `CCOC(=O)C1=Cc2ccccc2OC1(OCc1cn(-c2ccc(C)cc2)nn1)C(F)(F)F` (stereo unspecified) the IC50 (DU-145) was 30.2 µM, the IC50 (HeLa) was 25.1 µM and the IC50 (A549) was 19.7 µM. The IC50 (MCF7) was 26.7 µM.

Work on `CCOC(=O)C1=Cc2ccccc2OC1(OCc1cn(CC(=O)Nc2ccccc2F)nn1)C(F)(F)F` (stereo unspecified) yielded an IC50 (DU-145) of 33.9 µM, an IC50 (HeLa) of 49.9 µM and an IC50 (A549) of 50.1 µM. It also gave an IC50 (MCF7) of 42.1 µM.

Work on `CCOC(=O)C1=Cc2ccccc2OC1(OCc1cc(-c2ccc(F)cc2F)no1)C(F)(F)F` (stereo unspecified) yielded an IC50 (DU-145) greater than 150 µM, an IC50 (HeLa) greater than 150 µM and an IC50 (A549) greater than 150 µM. For the same compound, the IC50 (MCF7) was greater than 150 µM.

`CCOC(=O)C1=Cc2ccccc2OC1(OCc1cc(-c2ccc([N+](=O)[O-])cc2)no1)C(F)(F)F` (stereo unspecified) showed an IC50 (DU-145) greater than 150 µM, an IC50 (HeLa) greater than 150 µM and an IC50 (A549) greater than 150 µM. The IC50 (MCF7) was greater than 150 µM.

Compound `O=C(O)C1=Cc2ccccc2OC1(OCc1cc(-c2ccc([N+](=O)[O-])cc2)no1)C(F)(F)F` (stereo unspecified) has an IC50 (DU-145) of 100 µM, an IC50 (HeLa) greater than 150 µM and an IC50 (A549) greater than 150 µM. For the same compound, the IC50 (MCF7) was greater than 150 µM.

`CCOC(=O)C1=Cc2ccccc2OC1(OCc1cn(-c2cccc(OC)c2)nn1)C(F)(F)F` (stereo unspecified) showed an IC50 (DU-145) greater than 150 µM, an IC50 (HeLa) greater than 150 µM and an IC50 (A549) greater than 150 µM. It also gave an IC50 (MCF7) greater than 150 µM.

`CCOC(=O)C1=Cc2ccccc2OC1(OCc1cn(-c2ccccc2)nn1)C(F)(F)F` (stereo unspecified) gave an IC50 (DU-145) greater than 150 µM, an IC50 (HeLa) greater than 150 µM and an IC50 (A549) greater than 150 µM. It also gave an IC50 (MCF7) greater than 150 µM.

Compound `O=C(O)C1=Cc2ccccc2OC1(OCc1cc(-c2ccc(F)cc2)no1)C(F)(F)F` (stereo unspecified) has an IC50 (DU-145) of 168 µM, an IC50 (HeLa) greater than 150 µM and an IC50 (A549) greater than 150 µM. For the same compound, the IC50 (MCF7) was 64.2 µM.

`CCOC(=O)C1=Cc2ccccc2OC1(OCc1cn(CC(=O)Nc2ccc(I)cc2Cl)nn1)C(F)(F)F` (stereo unspecified) showed an IC50 (DU-145) of 24.4 µM, an IC50 (HeLa) of 26.1 µM and an IC50 (A549) of 22.3 µM. For the same compound, the IC50 (MCF7) was 28.1 µM.

In the case of `CCOC(=O)C1=Cc2ccccc2OC1(OCc1cc(-c2ccc(F)cc2)no1)C(F)(F)F` (stereo unspecified), the IC50 (DU-145) is reported as 53.5 µM, the IC50 (HeLa) is reported as 42.3 µM and the IC50 (A549) is reported as 35.5 µM. It also gave an IC50 (MCF7) of 48.2 µM.

With `CCOC(=O)C1=Cc2ccccc2OC1(OCc1cn(CC(=O)Nc2ccccc2Br)nn1)C(F)(F)F` (stereo unspecified) the IC50 (DU-145) was greater than 150 µM, the IC50 (HeLa) was greater than 150 µM and the IC50 (A549) was greater than 150 µM. It also gave an IC50 (MCF7) greater than 150 µM.

`CCOC(=O)C1=Cc2ccccc2OC1(OCc1cn(CC(=O)Nc2ccc(C)cc2)nn1)C(F)(F)F` (stereo unspecified) was tested, and the IC50 (DU-145) was greater than 150 µM, the IC50 (HeLa) was 67.4 µM and the IC50 (A549) was 54.3 µM. The IC50 (MCF7) was greater than 150 µM.

`CCOC(=O)C1=Cc2ccccc2OC1(OCc1cn(-c2ccc(F)c(Cl)c2)nn1)C(F)(F)F` (stereo unspecified) gave an IC50 (DU-145) of 21.5 µM, an IC50 (HeLa) of 22.7 µM and an IC50 (A549) of 26.3 µM. For the same compound, the IC50 (MCF7) was 25.3 µM.

With `CCOC(=O)C1=Cc2ccccc2OC1(OCc1cc(-c2ccc(Cl)cc2)no1)C(F)(F)F` (stereo unspecified) the IC50 (DU-145) was 18.2 µM, the IC50 (HeLa) was 12.3 µM and the IC50 (A549) was 19.1 µM. For the same compound, the IC50 (MCF7) was 18.2 µM.

`CCOC(=O)C1=Cc2ccccc2OC1(OCc1cc(-c2cccc(C(F)(F)F)c2)no1)C(F)(F)F` (stereo unspecified) was tested, and the IC50 (DU-145) was 57.3 µM, the IC50 (HeLa) was 21.4 µM and the IC50 (A549) was 48.6 µM. For the same compound, the IC50 (MCF7) was 22.1 µM.

For `O=C(O)C1=Cc2ccccc2OC1(OCc1cc(-c2ccc3ccccc3c2)no1)C(F)(F)F` (stereo unspecified), the IC50 (DU-145) was 140 µM, the IC50 (HeLa) was greater than 150 µM and the IC50 (A549) was greater than 150 µM. For the same compound, the IC50 (MCF7) was greater than 150 µM.

For `CCOC(=O)C1=Cc2ccccc2OC1(OCc1cn(CC(=O)Nc2cccc(F)c2)nn1)C(F)(F)F` (stereo unspecified), the IC50 (DU-145) was greater than 150 µM, the IC50 (HeLa) was greater than 150 µM and the IC50 (A549) was greater than 150 µM. The IC50 (MCF7) was greater than 150 µM.

`CCOC(=O)C1=Cc2ccccc2OC1(OCc1cn(-c2ccc(F)c([N+](=O)[O-])c2)nn1)C(F)(F)F` (stereo unspecified) gave an IC50 (DU-145) of 13.2 µM, an IC50 (HeLa) of 15.6 µM and an IC50 (A549) of 11.9 µM. It also gave an IC50 (MCF7) of 16.2 µM.

`CCOC(=O)C1=Cc2ccccc2OC1(OCc1cn(CC(=O)Nc2cccc(Cl)c2)nn1)C(F)(F)F` (stereo unspecified) gave an IC50 (DU-145) of 10.1 µM, an IC50 (HeLa) of 12.3 µM and an IC50 (A549) of 12.8 µM. The IC50 (MCF7) was 11.6 µM.

With `CCOC(=O)C1=Cc2ccccc2OC1(OCc1cn(-c2ccc(F)cc2)nn1)C(F)(F)F` (stereo unspecified) the IC50 (DU-145) was 8.9 µM, the IC50 (HeLa) was 8.4 µM and the IC50 (A549) was 7.3 µM. The IC50 (MCF7) was 9.1 µM.

`CCOC(=O)C1=Cc2ccccc2OC1(OCc1cn(-c2ccc([N+](=O)[O-])cc2)nn1)C(F)(F)F` (stereo unspecified) was tested, and the IC50 (DU-145) was greater than 150 µM, the IC50 (HeLa) was greater than 150 µM and the IC50 (A549) was greater than 150 µM. It also gave an IC50 (MCF7) greater than 150 µM.

`COc1ccc(-c2cc(COC3(C(F)(F)F)Oc4ccccc4C=C3C(=O)O)on2)cc1` (stereo unspecified) was tested, and the IC50 (DU-145) was 42 µM, the IC50 (HeLa) was greater than 150 µM and the IC50 (A549) was 36.2 µM. The IC50 (MCF7) was 35.2 µM.

`CCOC(=O)C1=Cc2ccccc2OC1(OCc1cc(-c2ccc(C)cc2)no1)C(F)(F)F` (stereo unspecified) showed an IC50 (DU-145) greater than 150 µM, an IC50 (HeLa) greater than 150 µM and an IC50 (A549) greater than 150 µM. The IC50 (MCF7) was greater than 150 µM.

Work on `O=C(O)C1=Cc2ccccc2OC1(OCc1cc(-c2ccc(F)cc2F)no1)C(F)(F)F` (stereo unspecified) yielded an IC50 (DU-145) greater than 150 µM, an IC50 (HeLa) greater than 150 µM and an IC50 (A549) greater than 150 µM. It also gave an IC50 (MCF7) greater than 150 µM.
